{"source": "paper PMC4464950", "about": "(Dalton transactions (Cambridge, England : 2003), 2015)", "key": {"cytochrome c": {"molecular_target": "cytochrome c (Equus caballus, UniProt P00004)", "sequence (P00004 whole entry, the tested form may be a part)": "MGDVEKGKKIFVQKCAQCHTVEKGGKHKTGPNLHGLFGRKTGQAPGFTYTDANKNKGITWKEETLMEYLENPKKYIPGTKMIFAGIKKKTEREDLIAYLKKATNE", "test": "ESI-MS metallodrug-protein interaction, cytochrome c", "type": "binding", "conditions": "3:1 metal/protein, 24 h RT, 20 mM ammonium acetate pH 6.8", "how_it_was_run": "(§1)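 Each protein (100 µM) in 20 mM ammonium acetate, pH 6.8, was mixed with test compound at a 3:1 metal/protein ratio and held 24 h at RT. Samples were diluted 20-fold with water and infused directly at 5 µl/min into an ESI Orbitrap (spray 3.1 kV, capillary 45 V, 220 °C, resolution 100,000 at m/z 400). Monoisotopic and average masses were obtained by deconvolution.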"}, "[1]": {"tested_on": "HCT116 (colon carcinoma) cells", "test": "Trypan blue exclusion cell growth inhibition, HCT116", "type": "cell-based, human", "how_it_was_run": "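HCT116 cells were grown in RPMI 1640 + 10% FBS at 37 °C, humidified 5% CO2, and seeded at 1 × 10⁴ cells/well with test compound. After 48 h, cells were mixed 1:1 with 0.4% trypan blue and counted on a haemocytometer, in triplicate. Points are means of four samples over three experiments. IC50/IC75/IC90 came from sigmoidal fits. Selectivity = IC50 in […] ÷ IC50 in cancer cells.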"}, "plasmid (pBR322) DNA": {"tested_on": "plasmid (pBR322) DNA", "test": "Electrophoresis mobility shift assay with plasmid DNA", "type": "binding", "conditions": "metal/DNAbp ratios 0.25-2.0; 37 °C, 20 h", "how_it_was_run": "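pBR322 plasmid DNA (20 µg/mL) in 5 mM Tris/HCl, 50 mM NaClO4, pH 7.39, was incubated with test compound at metal complex:DNA bp ratios of […], 37 °C, 20 h, in the dark. Free DNA and cisplatin-treated DNA served as controls. Samples ran on 1% agarose in TAE, 80 V for 1.5 h, then were GelRed-stained 30 min.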"}, "RNase A": {"molecular_target": "T1, RNase A (Bos taurus, UniProt P61823)", "T1 sequence (P61823 27-150)": "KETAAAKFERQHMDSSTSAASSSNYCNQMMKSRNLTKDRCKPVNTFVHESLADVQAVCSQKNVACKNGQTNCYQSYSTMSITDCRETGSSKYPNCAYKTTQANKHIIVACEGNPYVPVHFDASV", "test": "ESI-MS metallodrug-protein interaction, RNase", "type": "binding", "conditions": "3:1 metal/protein, 24 h RT, 20 mM ammonium acetate pH 6.8", "how_it_was_run": "as §1"}}}
{"compound": "Cc1ccc(C(C)C)cc1.Cc1ccc(C(C)C)cc1.[Cl][Ru][Cl].[Cl][Ru][Cl]", "note": "[a (Ru), [Ru(p-cymene)Cl(µ-Cl)]2]", "values": [{"measurement": "Interaction with cytochrome c (ESI-MS adducts)", "setting": "cytochrome c", "result": "protein binding of a Ru(p-cymene) fragment"}, {"measurement": "IC75 HCT116", "setting": "[1]; 48 h incubation, compounds dissolved in DMSO (1%), Trypan blue", "result": "313.3 ± 7.1", "unit": "µM"}, {"measurement": "Calculated tumour selectivity (IC50 L929/IC50 HCT116)", "setting": "[1]; IC50 normal cells divided by IC50 cancer cells", "result": 3.3}, {"measurement": "Effect on mobility of supercoiled form (Form I) of plasmid DNA", "setting": "plasmid (pBR322) DNA", "result": "did not affect the mobility"}, {"measurement": "Interaction with RNase (ESI-MS adducts)", "setting": "RNase A", "result": "protein binding of a Ru(p-cymene) fragment"}]}
